Experimental data as given in ChEMBL document CHEMBL4402567, “Structure-Activity Relationship Studies on Diversified Salicylamide Derivatives as Potent Inhibitors of Human Adenovirus Infection” (J Med Chem, 2020).
Active and inactive are the calls of the source. The calls are words filed in the database; no cut-off is given here.

How the values were obtained:
[1] = test system: Human adenovirus 5; experiment: Antiviral activity against Human adenovirus 5 infected in human A549 cells assessed as inhibition of viral entry after 48 hrs by GFP reporter gene based assay; format: functional, organism-based; conditions: Human mastadenovirus C, A549, 48 h
In short: (§1)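 Entry assay in A549 epithelial cells infected with HAdV5-GFP at high MOI, with compound present throughout and 48 h incubation. GFP expression is the read-out.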

[2] = test system: Human adenovirus 5; experiment: Antiviral activity against Human adenovirus 5 infected in human A549 cells assessed as inhibition of viral entry at 50 uM after 48 hrs by GFP reporter gene based assay relative to control; format: functional; conditions: Human mastadenovirus C, A549, 48 h; in short: as §1
[3] = test system: Human adenovirus 5; experiment: Antiviral activity against Human adenovirus 5 infected in human A549 cells asssessed as inhibition of viral entry by measuring nuclear-associated viral genome level at 5 uM after 45 mins by RT-PCR analysis (reference value: 100.24 +/- 2.77%); format: functional; design: scale not given: the % may be the effect or the level left
In short: (§2)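 Nuclear HAdV genome levels in treated cells were quantified at 45 min post-infection and compared with DMSO-treated cells. […] Bars are means ± SD of triplicate samples.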

[4] = test system: Human adenovirus 5; experiment: Antiviral activity against Human adenovirus 5 infected in 293beta5 cells assessed as inhibition of plaque formation incubated for 7 days by GFP reporter gene assay; format: functional, organism-based; conditions: Human mastadenovirus C, 293beta5, 168 h
In short: (§3)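 HAdV5-GFP plaque assay in 293β5 cells at low MOI. Inhibition is expressed as percent of the infected control, with single-dose screening at 10 μM. Compounds giving >90% inhibition went on to IC50 determination. Values are means ± SD of triplicate samples from three independent experiments.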

[5] = test system: Human adenovirus 5; experiment: Antiviral activity against Human adenovirus 5 infected in human A549 cells assessed as inhibition of viral DNA replication by measuring number of viral DNA copies at 5 uM after 24 hrs by RT-qPCR analysis (reference value: 100 +/- 1.55%); format: functional; design: scale not given: the % may be the effect or the level left
[6] = test system: Human adenovirus 5; experiment: Antiviral activity against Human adenovirus 5 infected in 293beta5 cells assessed as inhibition of plaque formation at 10 uM incubated for 7 days by GFP reporter gene assay relative to control; format: functional; conditions: Human mastadenovirus C, 293beta5, 168 h; in short: as §3
[7] = test system: Human adenovirus 5; experiment: Antiviral activity against Human adenovirus 5 infected in human A549 cells assessed as fold reduction in virus yield at 5 uM after 48 hrs endpoint dilution method relative to control; format: functional
[8] = test system: Human adenovirus 5; experiment: Antiviral activity against Human adenovirus 5 infected in human A549 cells asssessed as inhibition of viral entry by measuring nuclear-associated viral genome level at 50 uM after 45 mins by RT-PCR analysis (reference value: 100.24 +/- 2.77%); format: functional; design: scale not given: the % may be the effect or the level left; in short: as §2
[9] = test system: Human adenovirus 5; experiment: Antiviral activity against Human adenovirus 5 infected in human A549 cells assessed as fold reduction in virus yield at 50 uM after 48 hrs endpoint dilution method relative to control; format: functional
[10] = test system: Human adenovirus 5; experiment: Antiviral activity against Human adenovirus 5 infected in 293beta5 cells assessed as inhibition of viral replication at 10 uM measured immediately post infection by GFP reporter gene assay relative to control; format: functional; conditions: Human mastadenovirus C
[11] = Selectivity index, ratio of CC50 for cytotoxicity against human A549 cells to IC50 for antiviral activity against Human adenovirus 5 infected in 293beta5 cells assessed as inhibition of plaque formation after 7 days; format: toxicity, cell-based; conditions: read-out: Ratio CC50/IC50
[12] = Cytotoxicity against human A549 cells assessed as reduction in cell viability after 48 hrs by alamar blue assay; format: cell-based
[13] = test system: Human adenovirus 5; experiment: Antiviral activity against Human adenovirus 5 infected in human A549 cells assessed as inhibition of viral DNA replication by measuring number of viral DNA copies at 50 uM after 24 hrs by RT-qPCR analysis (reference value: 100 +/- 1.55%); format: functional; design: scale not given: the % may be the effect or the level left
[14] = test system: Human adenovirus 5; experiment: Antiviral activity against Human adenovirus 5 infected in 293beta5 cells assessed as inhibition of viral infection at 5 uM preincubated for 60 mins followed by viral infection by GFP reporter gene assay relative to control; format: functional; conditions: Human mastadenovirus C
[15] = test system: Human adenovirus 5; experiment: Antiviral activity against Human adenovirus 5 infected in 293beta5 cells assessed as inhibition of viral infection at 5 uM measured after 2 hrs post infection by gene assay relative to control; format: functional; conditions: Human mastadenovirus C, 293beta5, 2 h
[16] = test system: Human adenovirus 5; experiment: Antiviral activity against Human adenovirus 5 infected in human A549 cells assessed as inhibition of viral DNA replication at 5 uM after 24 hrs by RT-qPCR analysis relative to control; format: functional; conditions: Human mastadenovirus C, A549, 24 h
[17] = test system: Human adenovirus 5; experiment: Antiviral activity against Human adenovirus 5 infected in 293beta5 cells assessed as inhibition of viral infection at 5 uM measured after 20 to 40 mins post infection by GFP reporter gene assay relative to control; format: functional; design: scale not given: the % may be the effect or the level left
[18] = test system: Human adenovirus 5; experiment: Antiviral activity against Human adenovirus 5 infected in human A549 cells assessed as fold reduction in virus yield at 2 uM after 48 hrs endpoint dilution method relative to control; format: functional
[19] = test system: Human adenovirus 5; experiment: Antiviral activity against Human adenovirus 5 infected in human A549 cells assessed as inhibition of viral DNA replication by measuring number of viral DNA copies at 2 uM after 24 hrs by RT-qPCR analysis (reference value: 100 +/- 1.55%); format: functional; design: scale not given: the % may be the effect or the level left
[20] = test system: Human adenovirus 5; experiment: Antiviral activity against Human adenovirus 5 infected in human A549 cells asssessed as inhibition of viral entry by measuring nuclear-associated viral genome level at 2 uM after 45 mins by RT-PCR analysis (reference value: 100.24 +/- 2.77%); format: functional; design: scale not given: the % may be the effect or the level left; in short: as §2
[21] = test system: Human adenovirus 5; experiment: Antiviral activity against Human adenovirus 5 infected in 293beta5 cells assessed as inhibition of viral infection at 10 uM measured after 5 to 10 mins post infection by GFP reporter gene assay relative to control; format: functional; design: scale not given: the % may be the effect or the level left
[22] = test system: Human adenovirus 5; experiment: Antiviral activity against Human adenovirus 5 infected in human A549 cells assessed as inhibition of viral DNA replication by measuring number of viral DNA copies at 10 uM after 24 hrs by RT-qPCR analysis (reference value: 100 +/- 1.55%); format: functional; design: scale not given: the % may be the effect or the level left
[23] = test system: Human adenovirus 5; experiment: Antiviral activity against Human adenovirus 5 infected in human A549 cells asssessed as inhibition of viral entry by measuring nuclear-associated viral genome level at 10 uM after 45 mins by RT-PCR analysis (reference value: 100.24 +/- 2.77%); format: functional; design: scale not given: the % may be the effect or the level left; in short: as §2
[24] = test system: Human adenovirus 5; experiment: Antiviral activity against Human adenovirus 5 infected in human A549 cells assessed as fold reduction in virus yield at 10 uM after 48 hrs endpoint dilution method relative to control; format: functional
[25] = test system: Human adenovirus 5; experiment: Antiviral activity against Human adenovirus 5 infected in human A549 cells assessed as fold reduction in virus yield at 20 uM after 48 hrs endpoint dilution method relative to control; format: functional
[26] = test system: Human adenovirus 5; experiment: Antiviral activity against Human adenovirus 5 infected in human A549 cells assessed as inhibition of viral DNA replication by measuring number of viral DNA copies at 20 uM after 24 hrs by RT-qPCR analysis (reference value: 100 +/- 1.55%); format: functional; design: scale not given: the % may be the effect or the level left
[27] = test system: Human adenovirus 5; experiment: Antiviral activity against Human adenovirus 5 infected in 293beta5 cells assessed as reduction in inhibition of viral replication at 10 uM preincubated for 60 mins followed by viral infection by GFP reporter gene assay; format: functional, organism-based
[28] = test system: Human adenovirus 5; experiment: Antiviral activity against Human adenovirus 5 infected in human A549 cells asssessed as inhibition of viral entry by measuring nuclear-associated viral genome level at 20 uM after 45 mins by RT-PCR analysis (reference value: 100.24 +/- 2.77%); format: functional; design: scale not given: the % may be the effect or the level left; in short: as §2
[29] = test system: Human adenovirus 5; experiment: Antiviral activity against Human adenovirus 5 infected in 293beta5 cells assessed as inhibition of viral replication at 10 uM after 20 mins post infection by GFP reporter gene assay relative to control; format: functional; conditions: Human mastadenovirus C, 293beta5, 20 min
[30] = test system: Human adenovirus 5; experiment: Antiviral activity against Human adenovirus 5 infected in 293beta5 cells assessed as inhibition of viral infection at 10 uM preincubated for 60 mins followed by viral infection by GFP reporter gene assay relative to control; format: functional; conditions: Human mastadenovirus C
[31] = test system: Human adenovirus 5; experiment: Antiviral activity against Human adenovirus 5 infected in 293beta5 cells assessed as inhibition of viral infection at 10 uM measured after 2 hrs post infection by GFP reporter gene assay relative to control; format: functional; conditions: Human mastadenovirus C, 293beta5, 2 h

Row | Structure (SMILES) | IC50 [1] [nM] | inhibition at 50 µM [2] [%] | IC50 [4] [nM] | inhibition at 10 µM [6] [%] | selectivity ratio at 168 h [11] | CC50 at 48 h [12] [nM] | other results
1 | O=C(Nc1ccc([N+](=O)[O-])cc1Cl)c1cc(Cl)ccc1O [NICLOSAMIDE] | 1220 | 100 | 600 | 100 |  |  | Activity [3]: 49.51%; Activity [5]: 0.05%; fold change (FC) [7]: 82
2 | CC(C)[C@H](NC(=O)c1cc(Cl)ccc1O)C(=O)Nc1ccc([N+](=O)[O-])cc1Cl | 11200 |  | 450 | 100 | 444 | 200000 | Activity [8]: 91.82%; fold change (FC) [9]: 213; inhibition at 10 µM [10]: < 50%; Activity [13]: 60.09%
3 | CC(C)(NC(=O)c1cc(Cl)ccc1O)c1ccc(F)cc1 |  |  | 3460 | 100 | > 57.8 | > 200000 | 
4 | O=C(Nc1cc(F)cc(C(F)(F)F)c1)c1cc(Cl)ccc1O | 2230 | 100 | 180 | 100 | 667 | 120000 | Activity [8]: 66.96%; fold change (FC) [9]: 989; inhibition at 10 µM [10]: < 50%; Activity [13]: 82.41%
5 | O=C(Nc1cc(F)cc(C(F)(F)F)c1)c1ccc(Cl)cc1O | 260 | 100 | 110 |  | 187 | 20600 | inhibition at 5 µM [14]: > 50%; Activity [3]: 54.74%; Activity [5]: 68.17%; inhibition at 5 µM [15]: > 50%; fold change (FC) [7]: 385
6 | O=C(Nc1ccc([N+](=O)[O-])cc1)c1cc(Cl)ccc1O |  | 100 | 110 |  |  |  | inhibition at 5 µM [16]: > 90%; inhibition at 5 µM [14]: > 50%; Activity [3]: 15.48%; Activity [5]: 0.51%; inhibition at 5 µM [15]: > 50%; fold change (FC) [7]: 137
7 | O=C(Nc1cc([N+](=O)[O-])ccc1F)c1cc(Cl)ccc1O |  |  | 310 | 100 | 26.2 | 8100 | 
8 | O=C(Nc1ccc([N+](=O)[O-])cc1F)c1cc(Cl)ccc1O | 1570 |  | 50 |  | 218 | 10900 | Activity [17]: 34%; fold change (FC) [18]: 1.8; Activity [19]: 75.85%; Activity [20]: 57.6%
9 | O=C(Nc1ccc(C(F)(F)F)cc1Cl)c1cc(Cl)ccc1O | 1670 | 100 | 80 | 100 |  |  | Activity [21]: 20%; Activity [22]: 27.03%; Activity [23]: 46.53%; fold change (FC) [24]: 175
10 | CC[C@@H](C)[C@H](NC(=O)c1cc(Cl)ccc1O)C(=O)Nc1ccc([N+](=O)[O-])cc1Cl | 2500 |  | 160 |  | 128 | 20200 | inhibition at 5 µM [16]: > 90%; inhibition at 5 µM [14]: > 50%; Activity [3]: 0.54%; Activity [5]: 2.33%; inhibition at 5 µM [15]: > 50%; fold change (FC) [7]: 10
11 | C[C@@H](NC(=O)c1cc(Cl)ccc1O)c1ccc(F)cc1 |  |  | 3020 | 100 | > 66.2 | > 200000 | 
12 | O=C(Nc1cc(C(F)(F)F)cc(C(F)(F)F)c1)c1cc(Cl)ccc1O [IMD-0354] |  |  | 60 | 100 | 68.3 | 4100 | 
13 | C[C@H](NC(=O)c1cc(Cl)ccc1O)c1ccccc1 |  |  | 2540 | 100 | 78.5 | 199000 | 
14 | O=C(N[C@H](Cc1ccccc1)C(=O)Nc1ccc([N+](=O)[O-])cc1Cl)c1cc(Cl)ccc1O | 9700 |  | 300 | 100 | 260 | 77900 | fold change (FC) [25]: 528; Activity [26]: 25.78%; Activity [27]: Active; Activity [28]: 32.21%; inhibition at 10 µM [29]: 50%
15 | CC(C)[C@H](NC(=O)c1cc(Cl)ccc1NS(C)(=O)=O)C(=O)Nc1ccc([N+](=O)[O-])cc1Cl | 1380 | 99.1 | 680 | 99.1 | 256 | 174000 | Activity [8]: 16.68%; inhibition at 10 µM [30]: > 50%; fold change (FC) [9]: 1; inhibition at 10 µM [31]: > 50%; Activity [13]: 4.56%
16 | O=C(NCc1ccc([N+](=O)[O-])cc1Cl)c1cc(Cl)ccc1O |  |  | 1400 | 100 | 36.7 | 51400 | 
17 | O=C(CNC(=O)c1cc(Cl)ccc1O)Nc1ccc([N+](=O)[O-])cc1Cl |  |  | 2430 | 100 | 53.2 | 129000 | 
18 | O=C(Nc1ccc(F)c(F)c1)c1cc(Cl)ccc1O |  |  | 270 | 100 | 29.6 | 8000 | 
